Results from ChEMBL document CHEMBL1649122, “Abc1p is a multidrug efflux transporter that tips the balance in favor of innate azole resistance in Candida krusei” (2009).
≈ marks a conversion by molar mass, not a printed value. Calls of active or inactive are those of the source. The rule behind the calls is not given here. *1 amine or outer side, *2 acyl side, *3 side chain or, on linkers, in order; H or OH if unused. Where a SMILES comes first, the peptide text is derived from it. [ ]: non-standard residue; d: D form. X1 = CC[C@@H](C)[C@@H](O[*:1])C(=O)[*:2]; NMeVal(β-OH) = CN[C@H](C(=O)O)C(C)(C)O; NMeF = CN[C@@H](Cc1ccccc1)C(=O)O; aIle = CC[C@@H](C)[C@H](N)C(=O)O; NMeV = CN[C@H](C(=O)O)C(C)C

Assays:
Pichia kudriavzevii [1] = assay: Increase in ABC1 mRNA expression in Candida krusei B2402 after 60 mins by hot-phenol extraction based Northern blotting; format: functional, organism-based
Pichia kudriavzevii [2] = assay: Increase in ERG11 mRNA expression in Candida krusei B2401 after 60 mins by hot-phenol extraction based Northern blotting; format: functional, organism-based
[3] = target: ATP binding cassette transporter Abc1p (Issatchenkia orientalis) (UniProt Q09GQ4); assay: Inhibition of Candida krusei ABC1 expressed in Saccharomyces cerevisiae isolate ADdelta at 7 nM; settings: Pichia kudriavzevii
[4] = target: ATP binding cassette transporter Abc1p (Issatchenkia orientalis) (UniProt Q09GQ4); assay: Inhibition of Candida krusei ABC1 expressed in Saccharomyces cerevisiae isolate ADdelta at 12 nM; settings: Pichia kudriavzevii
Method in brief: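 Agarose disk-diffusion test of S. cerevisiae AD overexpressing C. krusei Abc1p, with the parent AD strain as comparison. Cells were pregrown from YPD overnight into CSM to mid-log at 30°C. They were seeded at OD600 0.008 in CSM with 0.6% agarose, overlaid on CSM agar (pH 7.0). Paper disks carrying set nmol amounts of xenobiotic were applied, and plates were incubated at 30°C for 48 h before reading growth inhibition zones.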

Pichia kudriavzevii [5] = assay: Antimicrobial activity against Candida krusei B2399 after 48 hrs by CLSI method; format: functional; settings: B2399, 48 h
Method in brief: (§1)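 Azole MICs were determined by the CLSI M27-A2 broth microdilution reference method. They were interpreted against the CLSI breakpoints. Strains were maintained in YPD medium (1% yeast extract, 2% peptone, 2% glucose).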

Saccharomyces cerevisiae [6] = assay: Antimicrobial activity against Saccharomyces cerevisiae isolate ADdelta overexpressing Candida krusei ERG11g after 48 hrs by liquid microdilution assay; format: functional
Method in brief: (§2)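 Liquid broth microdilution susceptibility assay in CSM medium at pH 7.0, which was also the medium used for the expression studies. Fungal strains were maintained in YPD. The S. cerevisiae test strains carry C. krusei ABC1 or fungal ERG11 alleles integrated at the chromosomal PDR5 locus.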

Saccharomyces cerevisiae [7] = assay: Fold resistant, ratio of MIC for Saccharomyces cerevisiae isolate ADdelta overexpressing Candida krusei ERG11C to MIC for Saccharomyces cerevisiae isolate ADdelta overexpressing Abc1p; format: functional
Method in brief: (§3)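 Fold resistance is the ratio of azole MICs between S. cerevisiae overexpressing strains. The MICs were measured by liquid broth microdilution in CSM medium at pH 7.0. The ERG11 or ABC1 constructs are integrated at the PDR5 locus.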

Pichia kudriavzevii [8] = assay: Antimicrobial activity against Candida krusei NZCDC 89.021 after 48 hrs by CLSI method; format: functional; settings: NZCDC 89.021, 48 h; method in brief: as §1
Pichia kudriavzevii [9] = assay: Antimicrobial activity against Candida krusei NZCDC 90.147 after 48 hrs by CLSI method; format: functional; method in brief: as §1
Pichia kudriavzevii [10] = assay: Antimicrobial activity against Candida krusei IFO0011 after 48 hrs by liquid microdilution assay; format: functional; settings: IFO0011, 48 h; method in brief: as §2
Saccharomyces cerevisiae [11] = assay: Antimicrobial activity against Saccharomyces cerevisiae isolate ADdelta overexpressing Saccharomyces cerevisiae ERG11 after 48 hrs by liquid microdilution assay; format: functional; method in brief: as §2
Pichia kudriavzevii [12] = assay: Increase in ABC1 mRNA expression in Candida krusei B2399 at MIC concentration after 320 mins by hot-phenol extraction based Northern blotting; format: functional, organism-based
Method in brief: (§4)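 Northern blot. Logarithmically grown C. krusei B2399 was exposed to azoles for 60 min (FLC 1x MIC; VRC, MCZ, ITC 2x MIC) or to FLC at 1x MIC over a time course. About 100 OD units of cells were harvested. Total RNA was extracted with hot phenol, and 10 µg was run on 1.2% denaturing agarose. Blots were probed with radiolabelled ABC1 or ERG11, with ACT1 as internal control.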

Pichia kudriavzevii [13] = assay: Antimicrobial activity against Candida krusei NZCDC 89.221 after 48 hrs by CLSI method; format: functional; method in brief: as §1
Saccharomyces cerevisiae [14] = assay: Antimicrobial activity against Saccharomyces cerevisiae isolate ADdelta overexpressing Candida albicans ERG11A after 48 hrs by liquid microdilution assay; format: functional; method in brief: as §2
Saccharomyces cerevisiae [15] = assay: Fold resistant, ratio of MIC for Saccharomyces cerevisiae isolate ADdelta overexpressing Saccharomyces cerevisiae ERG11 to MIC for Saccharomyces cerevisiae isolate ADdelta overexpressing Abc1p; format: functional; method in brief: as §3
Pichia kudriavzevii [16] = assay: Antimicrobial activity against Candida krusei IFO0011 after 48 hrs by CLSI method; format: functional; settings: IFO0011, 48 h; method in brief: as §1
Pichia kudriavzevii [17] = assay: Antimicrobial activity against Candida krusei NZCDC 89.021 after 48 hrs by liquid microdilution assay; format: functional; settings: NZCDC 89.021, 48 h; method in brief: as §2
Pichia kudriavzevii [18] = assay: Increase in ERG11 mRNA expression in Candida krusei B2399 at MIC concentration after 1 hr by hot-phenol extraction based Northern blotting; format: functional, organism-based; method in brief: as §4
Saccharomyces cerevisiae [19] = assay: Antimicrobial activity against Saccharomyces cerevisiae isolate ADdelta overexpressing Abc1p after 48 hrs by liquid microdilution assay; format: functional; method in brief: as §2
Pichia kudriavzevii [20] = assay: Antimicrobial activity against Candida krusei NZCDC 89.102 after 48 hrs by CLSI method; format: functional; method in brief: as §1
Pichia kudriavzevii [21] = assay: Increase in ERG11 mRNA expression in Candida krusei B2400 at MIC concentration after 80 mins by hot-phenol extraction based Northern blotting; format: functional, organism-based
Saccharomyces cerevisiae [22] = assay: Antimicrobial activity against Saccharomyces cerevisiae isolate AD overexpressing Candida krusei ERG11C after 48 hrs by liquid microdilution assay; format: functional; method in brief: as §2
Pichia kudriavzevii [23] = assay: Increase in ERG11 mRNA expression in Candida krusei B2399 at > 200 ug/ml after up to 320 mins by hot-phenol extraction based Northern blotting; format: functional, organism-based; method in brief: as §4
[24] = target: ATP binding cassette transporter Abc1p (Issatchenkia orientalis) (UniProt Q09GQ4); assay: Inhibition of Candida krusei ABC1 expressed in Saccharomyces cerevisiae isolate ADdelta at 23 nM; settings: Pichia kudriavzevii
Pichia kudriavzevii [25] = assay: Antimicrobial activity against Candida krusei NZCDC 89.102 after 48 hrs by liquid microdilution assay; format: functional; settings: NZCDC 89.102, 48 h; method in brief: as §2
Saccharomyces cerevisiae [26] = assay: Fold resistant, ratio of MIC for Saccharomyces cerevisiae isolate ADdelta overexpressing Candida krusei ERG11g to MIC for Saccharomyces cerevisiae isolate ADdelta overexpressing Abc1p; format: functional; method in brief: as §3
Saccharomyces cerevisiae [27] = assay: Fold resistant, ratio of MIC for Saccharomyces cerevisiae isolate ADdelta overexpressing Candida albicans ERG11A to MIC for Saccharomyces cerevisiae isolate ADdelta overexpressing Abc1p; format: functional; method in brief: as §3
Pichia kudriavzevii [28] = assay: Antimicrobial activity against Candida krusei B2399 after 48 hrs by liquid microdilution assay; format: functional; settings: B2399, 48 h; method in brief: as §2
Pichia kudriavzevii [29] = assay: Antimicrobial activity against Candida krusei NZCDC 90.147 after 48 hrs by liquid microdilution assay; format: functional; settings: NZCDC 90.147, 48 h; method in brief: as §2
Pichia kudriavzevii [30] = assay: Antimicrobial activity against Candida krusei NZCDC 89.221 after 48 hrs by liquid microdilution assay; format: functional; settings: NZCDC 89.221, 48 h; method in brief: as §2
[31] = target: ATP binding cassette transporter Abc1p (Issatchenkia orientalis) (UniProt Q09GQ4); assay: Inhibition of Candida krusei B2399 Abc1p assessed as fractional inhibitory concentration index at 2.5 ug/ml after 48 hrs by checkerboard susceptibility assay; settings: Pichia kudriavzevii
Method in brief: (§5)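 Checkerboard susceptibility assay combining the Abc1p inhibitor with FLC or ITC. MICs were determined at various inhibitor concentrations. The fractional inhibitory concentration index was calculated for each combination.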

[32] = target: ATP binding cassette transporter Abc1p (Issatchenkia orientalis) (UniProt Q09GQ4); assay: Inhibition of Candida krusei […] expressed in Saccharomyces cerevisiae isolate ADdelta assessed as fractional inhibitory concentration index at 2.5 ug/ml after 48 hrs by checkerboard susceptibility assay; settings: Pichia kudriavzevii; method in brief: as §5
[33] = target: ATP binding cassette transporter Abc1p (Issatchenkia orientalis) (UniProt Q09GQ4); assay: Inhibition of Candida krusei ABC1 expressed in Saccharomyces cerevisiae isolate ADdelta at 4 nM; settings: Pichia kudriavzevii
[34] = target: ATP binding cassette transporter Abc1p (Issatchenkia orientalis) (UniProt Q09GQ4); assay: Inhibition of Candida krusei ABC1 expressed in Saccharomyces cerevisiae isolate ADdelta at 20 nM; settings: Pichia kudriavzevii

Question: With `CC(C)[C@@H](C)/C=C/[C@@H](C)[C@H]1CC[C@H]2C3=CC=C4C[C@@H](O)CC[C@]4(C)[C@H]3CC[C@]12C` as the molecule, how does the Activity (Pichia kudriavzevii [1]) read?
Answer: inactive

Question: What about the Activity (Pichia kudriavzevii [2]) of the same molecule?
Answer: inactive

Question: `CC[C@@H](C)[C@@H]1NC(=O)[C@@H]2CCCN2C(=O)[C@H](Cc2ccccc2)N(C)C(=O)[C@H](Cc2ccccc2)NC(=O)[C@H](C(C)C)N(C)C(=O)[C@@H]([C@H](C)CC)OC(=O)[C@H](C(C)(C)O)N(C)C(=O)[C@H](CC(C)C)NC(=O)[C@H](C(C)C)N(C)C1=O` (cyclo(F[NMeF]P[aIle][NMeV]L[NMeVal(β-OH)][X1][NMeV])) was tested. Which Activity [3] did it give?
Answer: inactive

Question: How did the Activity [4] turn out when `CC[C@@]1([C@@H]2O[C@@H]([C@H]3O[C@@](O)(CO)[C@H](C)C[C@@H]3C)C[C@@H]2C)CC[C@H]([C@]2(C)CC[C@]3(C[C@H](O)[C@@H](C)[C@@H]([C@@H](C)[C@@H](OC)[C@H](C)C(=O)O)O3)O2)O1` was run?
Answer: Active

Question: For `OC(Cn1cncn1)(Cn1cncn1)c1ccc(F)cc1F` [FLUCONAZOLE], which MIC (Pichia kudriavzevii [5]) is on record?
Answer: 32 µg/mL (≈ 104 µM)

Question: What about the MIC (Saccharomyces cerevisiae [6]) of the same molecule?
Answer: 64 µg/mL (≈ 209 µM)

Question: And the ratio (Saccharomyces cerevisiae [7])?
Answer: 8

Question: What about the MIC (Pichia kudriavzevii [8]) of the same molecule?
Answer: 32 µg/mL (≈ 104 µM)

Question: What about the MIC (Pichia kudriavzevii [9]) of the same molecule?
Answer: 128 µg/mL (≈ 418 µM)

Question: What about the MIC (Pichia kudriavzevii [10]) of the same molecule?
Answer: 256 µg/mL (≈ 836 µM)

Question: And the MIC (Saccharomyces cerevisiae [11])?
Answer: 2 µg/mL (≈ 6.53 µM)

Question: What about the Activity (Pichia kudriavzevii [12]) of the same molecule?
Answer: Active

Question: What about the MIC (Pichia kudriavzevii [13]) of the same molecule?
Answer: 32 µg/mL (≈ 104 µM)

Question: And the MIC (Saccharomyces cerevisiae [14])?
Answer: 2 µg/mL (≈ 6.53 µM)

Question: And the ratio (Saccharomyces cerevisiae [15])?
Answer: 4

Question: What about the MIC (Pichia kudriavzevii [16]) of the same molecule?
Answer: 128 µg/mL (≈ 418 µM)

Question: And the MIC (Pichia kudriavzevii [17])?
Answer: 256 µg/mL (≈ 836 µM)

Question: What about the Activity (Pichia kudriavzevii [18]) of the same molecule?
Answer: Active

Question: And the MIC (Saccharomyces cerevisiae [19])?
Answer: 0.5 µg/mL (≈ 1.63 µM)

Question: And the MIC (Pichia kudriavzevii [20])?
Answer: 32 µg/mL (≈ 104 µM)

Question: What about the Activity (Pichia kudriavzevii [21]) of the same molecule?
Answer: Active

Question: What about the MIC (Saccharomyces cerevisiae [22]) of the same molecule?
Answer: 4 µg/mL (≈ 13.1 µM)

Question: And the Activity (Pichia kudriavzevii [23])?
Answer: inactive

Question: What about the Activity [24] of the same molecule?
Answer: inactive

Question: And the MIC (Pichia kudriavzevii [25])?
Answer: 256 µg/mL (≈ 836 µM)

Question: And the ratio (Saccharomyces cerevisiae [26])?
Answer: 128

Question: What about the ratio (Saccharomyces cerevisiae [27]) of the same molecule?
Answer: 4

Question: And the MIC (Pichia kudriavzevii [28])?
Answer: 256 µg/mL (≈ 836 µM)

Question: What about the MIC (Pichia kudriavzevii [29]) of the same molecule?
Answer: 256 µg/mL (≈ 836 µM)

Question: What about the MIC (Pichia kudriavzevii [30]) of the same molecule?
Answer: 256 µg/mL (≈ 836 µM)

Question: What about the fractional inhibitory concentration index (FICI) [31] of the same molecule?
Answer: 0.35

Question: And the fractional inhibitory concentration index (FICI) [32]?
Answer: 0.112

Question: How did the Activity [33] turn out when `O=[N+]([O-])c1cc[n+]([O-])c2ccccc12` was run?
Answer: inactive

Question: For `C=C1[C@@H](C)[C@H]2[C@H](Cc3ccccc3)NC(=O)[C@]23[C@H](OC(C)=O)/C=C/[C@@](C)(O)C(=O)[C@@H](C)C/C=C/[C@H]3[C@@H]1O`, which Activity [34] is on record?
Answer: Active
